Tests used:
[1] = Tissue distribution; type: in vivo, Sprague–Dawley rats
[2] = test system: H. pylori MMX 3719; experiment: Spontaneous resistance frequency and MPC; type: cell-based, Helicobacter pylori
[3] = test system: H. pylori Rif-resistant, Mtz-resistant strains; experiment: MIC comparison, H. pylori resistant mutant panel; type: cell-based, Helicobacter pylori
[4] = test system: H. pylori SS1 (CagA+, VacA+); experiment: Mouse H. pylori infection model; type: in vivo, C57/BL6 mice; details: 45 mg/kg bid oral, 7 days, day 7
Method in brief: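 Male C57/BL6 mice (20-25 g) received 0.25 mL gavage inocula on three days (6.40, 6.90, 7.15 log₁₀ CFU). Inocula were 5-day Columbia laked-horse-blood-agar growth suspended in saline to OD530 1.5-2.0. From 7 days post-inoculation, test compound, controls or vehicle were dosed bid by gavage for 7 days. Stomach CFU were counted ~18-20 h post-dose on Dent-supplemented plates (microaerobic, 37 °C, 6-7 days); LOQ <2.35 log₁₀ CFU/stomach.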

[5] = test system: C. difficile MMX 4381; experiment: Spontaneous resistance frequency and MPC; type: cell-based, Clostridioides difficile
[6] = test system: G. vaginalis contemporary clinical isolates; experiment: MIC against contemporary clinical isolates; type: cell-based, Gardnerella vaginalis
[7] = test system: C. difficile UNT103-1 (VA11); experiment: Hamster C. difficile infection model; type: in vivo, Golden Syrian hamsters
Method in brief: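 Male Golden Syrian hamsters (80-90 g), singly housed, were infected orally by gavage three times with a sporulation-medium culture diluted to OD600 1 (~1.0 × 10^9 CFU/mL). […] Starting 18 h later (day 2), test compound, comparators or vehicle were given QD by oral gavage for 5 days. Survival was monitored through day 21.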

[8] = test system: clinical isolates of H. pylori, C. difficile, and G. vaginalis; experiment: MIC against contemporary clinical isolates; type: cell-based
[9] = test system: H. pylori contemporary clinical isolates; experiment: MIC against contemporary clinical isolates; type: cell-based, Helicobacter pylori
[10] = test system: G. Vaginalis MMX 5973; experiment: Spontaneous resistance frequency and MPC; type: cell-based, Gardnerella vaginalis
[11] = test system: C. difficile contemporary clinical isolates; experiment: MIC against contemporary clinical isolates; type: cell-based, Clostridioides difficile
[12] = H. pylori MMX 3719, conc. 0.5 μg/mL
[13] = H. pylori MMX 3719, conc. 1 μg/mL
[14] = H. pylori MMX 3719, conc. 2 μg/mL
[15] = H. pylori MMX 3719, conc. 4 μg/mL
[16] = C. difficile MMX 4381, conc. 1 μg/mL
[17] = C. difficile MMX 4381, conc. 2 μg/mL
[18] = C. difficile MMX 4381, conc. 4 μg/mL
[19] = H. pylori isolates China (N = 49)
[20] = G. Vaginalis MMX 5973, conc. 0.5 μg/mL
[21] = G. Vaginalis MMX 5973, conc. 1 μg/mL
[22] = G. Vaginalis MMX 5973, conc. 2 μg/mL
[23] = G. Vaginalis MMX 5973, conc. 4 μg/mL
[24] = C. difficile isolates China (N = 46)
[25] = C. difficile isolates USA (N = 50)

CO[C@H]1/C=C/O[C@@]2(C)Oc3c(C)c(O)c4c(c3C2=O)C2=NC3(CCN(CCn5c([N+](=O)[O-])cnc5C)CC3)NC2=C(NC(=O)/C(C)=C\C=C\[C@H](C)[C@H](O)[C@@H](C)[C@@H](O)[C@@H](C)[C@H](OC(C)=O)[C@@H]1C)C4=O [Compound 10, 4-Deoxy-3,4-[2-spiro-[1-[2-(2-methyl-5-nitro-imidazol-1-yl)ethyl]-piperidin-4-yl]]-(1H)-imidazo-(2,5-dihydro)rifamycin S]
TNP-2198 concentration ([1]; ascites fluid, 24 h): BLOQ | TNP-2198 concentration ([1]; brain, 12 h): BLOQ | TNP-2198 concentration ([1]; brain, 24 h): BLOQ | TNP-2198 concentration ([1]; plasma, 24 h): BLOQ | TNP-2198 concentration ([1]; stomach content, 0.5 h): 3,264,000 ng/g | TNP-2198 concentration ([1]; stomach content, 2 h): 1,750,320 ng/g | TNP-2198 concentration ([1]; vaginal tissue, 24 h): BLOQ | spontaneous frequency of mutation ([2]; H. pylori MMX 3719, all concentrations tested): < 5 × 10^–9 μg/mL | resistant colonies identified, mean [2, 12]: 0 | resistant colonies identified, test 1 [2, 12]: 0 | resistant colonies identified, test 2 [2, 12]: 0 | spontaneous resistance frequency ([2]; H. pylori MMX 3719, conc. 0.5 μg/mL, inoculum 1.90 × 10^8 CFU): <5 × 10^–9 | resistant colonies identified, mean [2, 13]: 0 | resistant colonies identified, test 1 [2, 13]: 0 | resistant colonies identified, test 2 [2, 13]: 0 | spontaneous resistance frequency [2, 13]: <5 × 10^–9 | resistant colonies identified, mean [2, 14]: 0 | resistant colonies identified, test 1 [2, 14]: 0 | resistant colonies identified, test 2 [2, 14]: 0 | spontaneous resistance frequency [2, 14]: <5 × 10^–9 | resistant colonies identified, mean [2, 15]: 0 | resistant colonies identified, test 1 [2, 15]: 0 | resistant colonies identified, test 2 [2, 15]: 0 | spontaneous resistance frequency [2, 15]: <5 × 10^–9 | fold more active than the 1:1 molar combination of the parent drugs ([3]; Mtz-resistant strain (CB1573)): 1- to 125 fold | fold more active than the 1:1 molar combination of the parent drugs ([3]; Rif-resistant strains (CB1902, CB1903 and CB1614)): 4- to 128 fold | fold more active than Rif, Rbt, or Mtz ([3]; dual Rif-resistant, Mtz-resistant strains (CB1771 and CB1893)): 32- to 64 fold | mean bacterial stomach titer [4]: 1.70 log10 CFU | resistant colonies identified, test 1 ([5]; C. difficile MMX 4381, conc. 0.5 μg/mL): 0 | spontaneous resistance frequency ([5]; C. difficile MMX 4381, conc. 0.5 μg/mL, inoculum 1.23 × 10^9 CFU): 8 × 10^–10 | resistant colonies identified, mean [5, 16]: 0 | resistant colonies identified, test 1 [5, 16]: 0 | resistant colonies identified, test 2 [5, 16]: 0 | spontaneous resistance frequency [5, 16]: <8 × 10^–10 | resistant colonies identified, mean [5, 17]: 0 | resistant colonies identified, test 1 [5, 17]: 0 | resistant colonies identified, test 2 [5, 17]: 0 | spontaneous resistance frequency [5, 17]: <8 × 10^–10 | resistant colonies identified, mean [5, 18]: 0 | resistant colonies identified, test 1 [5, 18]: 0 | resistant colonies identified, test 2 [5, 18]: 0 | spontaneous resistance frequency [5, 18]: <8 × 10^–10 | spontaneous frequency of mutation ([5]; C. difficile MMX 4381, lowest concentration tested): 8 × 10^–10 | MIC range ([6]; G. vaginalis isolates China (N = 24)): ≤0.004 to 0.06 µg/mL | MIC range ([6]; G. vaginalis isolates USA (N = 101)): ≤0.004 to 0.06 µg/mL | mortality ([7]; 5 mg/kg QD oral, days 7–9): 10–30% | survival ([7]; 5 mg/kg QD oral, during the 5-day dosing regimen): 100% | survival ([7]; 15 mg/kg QD oral days 2–6, through day 21): 100% | survival ([7]; 45 mg/kg QD oral days 2–6, through day 21): 100% | MIC90 [8]: < 1 µg/mL | MIC range [9, 19]: ≤0.002 to 1 µg/mL | MIC range ([9]; H. pylori isolates USA (N = 200)): ≤0.001 to 2 µg/mL | resistant colonies identified, mean [10, 20]: 0 | resistant colonies identified, test 1 [10, 20]: 0 | resistant colonies identified, test 2 [10, 20]: 0 | spontaneous resistance frequency ([10]; G. Vaginalis MMX 5973, conc. 0.5 μg/mL, inoculum 4.50 × 10^8 CFU): <2 × 10^–9 | resistant colonies identified, mean [10, 21]: 0 | resistant colonies identified, test 1 [10, 21]: 0 | resistant colonies identified, test 2 [10, 21]: 0 | spontaneous resistance frequency [10, 21]: <2 × 10^–9 | resistant colonies identified, mean [10, 22]: 0 | resistant colonies identified, test 1 [10, 22]: 0 | resistant colonies identified, test 2 [10, 22]: 0 | spontaneous resistance frequency [10, 22]: <2 × 10^–9 | resistant colonies identified, mean [10, 23]: 0 | resistant colonies identified, test 1 [10, 23]: 0 | resistant colonies identified, test 2 [10, 23]: 0 | spontaneous resistance frequency [10, 23]: <2.00 × 10^–9 | spontaneous frequency of mutation ([10]; G. vaginalis MMX 5973, all concentrations tested): < 2 × 10^–9 μg/mL | MIC range [11, 24]: ≤0.06 to 2 µg/mL | MIC range [11, 25]: ≤0.002 to 4 µg/mL

Cc1ncc([N+](=O)[O-])n1CCO [metronidazole, reference compound]
mortality ([7]; 100 mg/kg QD oral, by day 4): 100% | MIC range [11, 24]: ≤0.06 to 32 µg/mL | MIC range [11, 25]: 0.12 to 4 µg/mL

CO[C@H]1/C=C/O[C@@]2(C)Oc3c(C)c(O)c4c(O)c(c(/C=N/N5CCN(C)CC5)c(O)c4c3C2=O)NC(=O)/C(C)=C\C=C\[C@H](C)[C@H](O)[C@@H](C)[C@@H](O)[C@@H](C)[C@H](OC(C)=O)[C@@H]1C [rifampin, reference compound]
MIC range [9, 19]: ≤0.06 to 64 µg/mL

Source: PMC8958509 (Journal of Medicinal Chemistry, 2022)
